Measured values from ChEMBL document CHEMBL3813658, “Texas Native Plants Yield Compounds with Cytotoxic Activities against Prostate Cancer Cells” (J Nat Prod, 2016).
The source made the active and inactive calls. The rule behind the calls is not given here.

What was measured:
[1] = Antiproliferative activity against human PC3 cells after 48 hrs by sulforhodamine B assay; format: functional, cell-based; conditions: PC-3, 48 h
[2] = Antiproliferative activity against human DU145 cells after 48 hrs by sulforhodamine B assay; format: functional, cell-based; conditions: DU-145, 48 h
How it was run: (§1)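 Sulforhodamine B assay. DU 145 cells in IMEM/10% FBS and PC-3 cells in RPMI-1640/10% FBS, both kept at 37 °C with 5% CO2, seeded at predetermined densities and left to adhere overnight. Cells exposed 48 h to a concentration range or DMSO vehicle, then TCA-fixed and SRB-stained. Bound dye dissolved in Tris and read at 560 nm.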

DU-145 [3] = test: Ratio of IC50 for human PC3 cells to IC50 for human DU145 cells; format: functional
[4] = Cytotoxicity against human DU145 cells assessed as reduction in cell density at 61.3 uM after 48 hrs by sulforhodamine B assay relative to control; format: functional; conditions: DU-145, 48 h; how it was run: as §1
[5] = Cell cycle arrest in human DU145 cells assessed as accumulation at G0/G1 phase at 5 times antiproliferative IC50 after 16 to 23 hrs by propidium iodide staining based flow cytometry (reference value: 50.4 +/- […]%); format: functional; conditions: DU-145
[6] = Cytotoxicity against human PC3 cells assessed as reduction in cell density at 12.5 uM after 48 hrs by sulforhodamine B assay relative to control; format: functional; conditions: PC-3, 48 h; how it was run: as §1
[7] = Cytotoxicity against human DU145 cells assessed as reduction in cell density at 12.5 uM after 48 hrs by sulforhodamine B assay relative to control; format: functional; conditions: DU-145, 48 h; how it was run: as §1
DU-145 [8] = test: (§2) Inhibition of colony formation in human DU145 cells at antiproliferative IC90 incubated for 4 hrs followed by compound washout measured after 7 to 9 days by crystal violet staining based clonogenic assay relative to control; format: functional
How it was run: (§3)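 DU 145 cells plated at 150 per 60 mm plate and left to adhere about 24 h. Cells treated 4 h at the IC90 concentration, washed with fresh medium, then grown 7−9 days drug-free. Colonies stained with 0.5% crystal violet in 20% methanol, counted by imaging, and compared with vehicle-treated controls.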

[9] = Cell cycle arrest in human DU145 cells assessed as accumulation at S phase at 5 times antiproliferative IC50 after 16 to 23 hrs by propidium iodide staining based flow cytometry (reference value: 27.8 +/- 1%); format: functional; conditions: DU-145
How it was run: (§4)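 Cells harvested on ice, stained with Krishan's reagent (propidium iodide), and DNA content read by flow cytometry. Phase percentages derived from DNA histograms. n = 2–3 per compound, n = 5 for vehicle; error bars are SEM.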

[10] = Cell cycle arrest in human DU145 cells assessed as accumulation at G2/M phase at 5 times antiproliferative IC50 after 16 to 23 hrs by propidium iodide staining based flow cytometry (reference value: 21.8 +/- 1.5%); format: functional; conditions: DU-145; how it was run: as §4
DU-145 [11] = test: Disruption of mitotic spindle in human DU145 cells assessed as elongated and curved morphology at 5 times antiproliferative IC50 after 16 to 18 hrs by DAPI staining based immunofluorescence microscopy; format: functional, cell-based
How it was run: (§5)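 Cells fixed in ice-cold methanol, then stained with anti-β-tubulin and FITC secondary antibody; DNA stained with DAPI. Spindle morphology, metaphase DNA alignment and interphase microtubules assessed by fluorescence microscopy.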

DU-145 [12] = test: Effect on interphase microtubule in human DU145 cells at 5 times antiproliferative IC50 after 16 to 18 hrs by DAPI staining based immunofluorescence microscopy; format: functional, cell-based; how it was run: as §5
[13] = target: T1, Mitogen-activated protein kinase; ERK1/ERK2 (Homo sapiens) (UniProt P27361+P28482); test: Activation of ERK1/2 in human DU145 cells assessed as increase in phosphorylation at Thr202/Tyr204 residue at antiproliferative IC90 after 4 hrs by fluorescence based intracellular signaling array method; format: cell-based; conditions: DU-145
T1 sequence (P27361 whole entry, looked up): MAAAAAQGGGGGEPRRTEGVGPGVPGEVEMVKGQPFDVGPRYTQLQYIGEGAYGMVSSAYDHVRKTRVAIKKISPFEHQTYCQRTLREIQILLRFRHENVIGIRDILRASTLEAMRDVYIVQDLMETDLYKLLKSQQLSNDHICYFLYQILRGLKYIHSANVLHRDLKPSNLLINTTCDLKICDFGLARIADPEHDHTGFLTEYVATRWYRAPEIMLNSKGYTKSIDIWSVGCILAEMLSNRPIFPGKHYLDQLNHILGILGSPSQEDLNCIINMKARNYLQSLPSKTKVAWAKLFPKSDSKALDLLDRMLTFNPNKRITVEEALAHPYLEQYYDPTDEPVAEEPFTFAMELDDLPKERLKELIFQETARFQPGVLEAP
T1 sequence (P28482 whole entry, looked up): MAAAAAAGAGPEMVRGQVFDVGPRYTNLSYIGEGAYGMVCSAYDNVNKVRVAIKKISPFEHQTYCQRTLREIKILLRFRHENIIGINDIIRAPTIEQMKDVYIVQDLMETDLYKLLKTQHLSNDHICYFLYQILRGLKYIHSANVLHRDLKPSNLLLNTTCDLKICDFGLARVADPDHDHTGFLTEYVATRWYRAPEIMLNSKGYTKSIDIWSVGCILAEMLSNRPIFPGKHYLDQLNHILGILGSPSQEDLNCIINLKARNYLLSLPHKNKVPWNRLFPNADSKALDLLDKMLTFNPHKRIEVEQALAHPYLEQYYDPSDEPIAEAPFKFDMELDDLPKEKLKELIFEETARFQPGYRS
How it was run: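 PathScan intracellular signaling array with fluorescent read-out. DU 145 cells treated for 4 h; lysates made with cell extraction buffer plus protease inhibitors, as for Western blots. Phospho-Erk1/2 at Thr202/Tyr204 scored.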

[14] = target: T1, Mitogen-activated protein kinase; ERK1/ERK2 (Homo sapiens); test: Increase in ERK1/2 phosphorylation in human DU145 cells at antiproliferative IC90 after 2 to 18 hrs by Western blot analysis; format: cell-based; conditions: DU-145
How it was run: (§6)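 Equal protein run on SDS-PAGE and blotted to membrane. Probed with phospho-p44/42 and total p44/42 antibodies (1:1000) and HRP secondaries (1:5000), then quantified by densitometry.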

[15] = Cytotoxicity against human PC3 cells assessed as reduction in cell density after 48 hrs by sulforhodamine B assay relative to control; format: functional, PC-3; how it was run: as §1
[16] = Cytotoxicity against human DU145 cells assessed as reduction in cell density after 48 hrs by sulforhodamine B assay relative to control; format: functional, DU-145; how it was run: as §1
[17] = as §2; format: functional, DU-145; how it was run: as §3
DU-145 [18] = test: Disruption of mitotic spindle in human DU145 cells assessed as incorrect alignment of DNA at metaphase at 5 times antiproliferative IC50 after 16 to 18 hrs by DAPI staining based immunofluorescence microscopy; format: functional, cell-based; how it was run: as §5
Tubulin (Sus scrofa) [19] = target: T2, Tubulin (Sus scrofa) (UniProt P02554+P02550); test: Induction of porcine brain tubulin polymerization at 2 uM incubated for 1 hr by turbidimetric assay
T2 sequence (P02550 whole entry, looked up): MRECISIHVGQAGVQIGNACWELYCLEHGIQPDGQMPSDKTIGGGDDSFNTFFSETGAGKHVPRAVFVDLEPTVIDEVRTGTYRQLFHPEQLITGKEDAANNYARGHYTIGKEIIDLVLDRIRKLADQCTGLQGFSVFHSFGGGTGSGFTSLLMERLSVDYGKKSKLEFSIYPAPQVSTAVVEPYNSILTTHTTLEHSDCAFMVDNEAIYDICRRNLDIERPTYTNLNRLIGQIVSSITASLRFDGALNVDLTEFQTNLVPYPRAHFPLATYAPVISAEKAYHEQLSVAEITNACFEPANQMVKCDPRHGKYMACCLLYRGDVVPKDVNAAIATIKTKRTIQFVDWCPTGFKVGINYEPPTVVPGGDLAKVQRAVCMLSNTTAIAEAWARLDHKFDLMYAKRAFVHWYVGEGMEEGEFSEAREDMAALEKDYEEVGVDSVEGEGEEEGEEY
T2 sequence (P02554 whole entry, looked up): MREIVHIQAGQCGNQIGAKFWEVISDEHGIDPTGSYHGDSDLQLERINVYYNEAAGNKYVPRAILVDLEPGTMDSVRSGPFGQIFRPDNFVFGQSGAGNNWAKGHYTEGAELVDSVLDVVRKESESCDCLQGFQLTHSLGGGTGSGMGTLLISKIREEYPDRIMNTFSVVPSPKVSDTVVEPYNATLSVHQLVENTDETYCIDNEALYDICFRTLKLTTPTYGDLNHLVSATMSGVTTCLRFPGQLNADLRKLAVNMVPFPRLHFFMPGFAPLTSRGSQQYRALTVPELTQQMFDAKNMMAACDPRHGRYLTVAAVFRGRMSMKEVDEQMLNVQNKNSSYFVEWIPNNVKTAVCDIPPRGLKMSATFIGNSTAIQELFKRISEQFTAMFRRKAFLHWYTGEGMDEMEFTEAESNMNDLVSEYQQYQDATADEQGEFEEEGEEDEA
How it was run: (§7)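 Purified porcine brain tubulin (2 mg/mL) in GPEM buffer with 1 mM GTP, polymerized for 1 h at 37 °C with 1% DMSO vehicle or compound at 2 or 20 μM. Turbidity followed as absorbance at 340 nm; initial rate and total polymer assessed.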

Tubulin (Sus scrofa) [20] = target: T2, Tubulin (Sus scrofa); test: Induction of porcine brain tubulin polymerization at 20 uM incubated for 1 hr by turbidimetric assay; how it was run: as §7
[21] = target: T1, Mitogen-activated protein kinase; ERK1/ERK2 (Homo sapiens); test: Increase in ERK1/2 phosphorylation in human DU145 cells at antiproliferative IC90 up to 2 hrs by Western blot analysis; format: cell-based; conditions: DU-145; how it was run: as §6
[22] = Cytotoxicity against human PC3 cells assessed as reduction in cell density at 61.7 uM after 48 hrs by sulforhodamine B assay relative to control; format: functional; conditions: PC-3, 48 h; how it was run: as §1
[23] = Cytotoxicity against human DU145 cells assessed as reduction in cell density at 61.7 uM after 48 hrs by sulforhodamine B assay relative to control; format: functional; conditions: DU-145, 48 h; how it was run: as §1
DU-145 [24] = test: Disruption of mitotic spindle in human DU145 cells assessed as elongated and curved morphology at 2 times antiproliferative IC50 after 16 to 18 hrs by DAPI staining based immunofluorescence microscopy; format: functional, cell-based; how it was run: as §5
DU-145 [25] = test: Disruption of mitotic spindle in human DU145 cells assessed as incorrect alignment of DNA at metaphase at 2 times antiproliferative IC50 after 16 to 18 hrs by DAPI staining based immunofluorescence microscopy; format: functional, cell-based; how it was run: as §5
Tubulin (Sus scrofa) [26] = target: T2, Tubulin (Sus scrofa); test: Effect on total porcine brain tubulin polymer level at 20 uM incubated for 1 hr by turbidimetric assay; how it was run: as §7

| Activity [13] | Activity [14] | Activity (Tubulin (Sus scrofa) [19]) | Activity (Tubulin (Sus scrofa) [20]) | Compound | IC50 [1] [µM] | IC50 [2] [µM] | Ratio IC50 (DU-145 [3]) | Activity [5] [%] | Activity [9] [%] | Activity [10] [%] | Activity (DU-145 [11]) | inhibition (INH) [15] [%] | inhibition (INH) [16] [%] | inhibition (INH) [17] [%] | Activity (DU-145 [18]) | also measured |
| --- | --- | --- | --- | --- | --- | --- | --- | --- | --- | --- | --- | --- | --- | --- | --- | --- |
| – | – | – | – | CC(C)(O)C(O)Cc1c(O)ccc(C(=O)/C=C/c2ccccc2)c1O (stereo not drawn) | 35 | 25.5 | 1.4 | – | – | – | – | – | – | – | – | inhibition at 61.3 µM [4]: 46% |
| – | – | – | – | CC(=O)O[C@H]1C(=O)[C@@]2(C)[C@H]([C@H](OC(=O)c3ccccc3)[C@]3(O)C[C@H](OC(=O)[C@H](O)[C@@H](NC(=O)c4ccccc4)c4ccccc4)C(C)=C1C3(C)C)[C@]1(OC(C)=O)CO[C@@H]1C[C@@H]2O [PACLITAXEL] | – | 0.0038 | – | – | – | – | – | – | – | – | – | – |
| Active | inactive | – | – | CC(C)[C@@H]1CC[C@@]2(C)CCC[C@@](C)(O)[C@@H]2[C@@H]1OC(=O)/C=C/c1ccc(O)cc1 | 4 | 5.2 | 0.77 | 51.5 | 24.9 | 23.5 | inactive | – | – | – | – | inhibition at 12.5 µM [6]: 84%; inhibition at 12.5 µM [7]: 84%; inhibition (DU-145 [8]): inactive; Activity (DU-145 [12]): inactive |
| Active | inactive | inactive | inactive | C=C(C)C(=O)O[C@H]1C/C(C=O)=C\CC/C(C)=C/[C@H]2OC(=O)C(=C)[C@H]12 | 3 | 1.8 | 1.7 | 46.4 | 27.2 | 26.4 | Active | 20 | 20 | 98 | Active | Activity [21]: Active |
| Active | Active | inactive | inactive | C=C1C(=O)O[C@H]2C/C(COC(=O)C(C)C)=C/CC[C@]3(C)O[C@H]3[C@@H](O)[C@H]12 | 4.7 | 1.7 | 2.8 | 34.4 | 31.2 | 34.5 | Active | 30 | 20 | 42 | Active | – |
| Active | – | inactive | inactive | C=C(C)C(=O)OC/C1=C\CC[C@]2(C)O[C@H]2[C@@H](O)[C@@H]2C(=C)C(=O)O[C@H]2C1 | 12 | 3.7 | 3.2 | 32.8 | 32.7 | 34.5 | Active | 30 | 20 | 23 | Active | Activity [21]: Active |
| – | – | inactive | Active | C=C(C)C(O)Cc1c(O)ccc(C(=O)/C=C/c2ccccc2)c1O (stereo not drawn) | 11 | 7 | 1.6 | 37.8 | 28.8 | 33.4 | – | – | – | 44 | – | inhibition at 61.7 µM [22]: 84%; inhibition at 61.7 µM [23]: 84%; Activity (DU-145 [24]): Active; Activity (DU-145 [25]): Active; Activity (Tubulin (Sus scrofa) [26]): inactive |
